From ChEMBL document CHEMBL5113504, “Discovery of potent benzoxaborole inhibitors against SARS-CoV-2 main and dengue virus proteases” (Eur J Med Chem, 2022) come the findings set out here.

Series [1] addresses Replicase polyprotein 1ab (Severe acute respiratory syndrome coronavirus 2) (UniProt P0DTD1). The series can be described thus: Inhibition of C-terminal His tagged SARS CoV-2 main protease transfected in Escherichia coli BL21 (DE3) using 2-Abz-Ser-AlaVal-Leu-Gln-Ser-Gly-Tyr(3-NO2)-Arg-OH as substrate at 50 uM preincubated for 15 mins followed by substrate addition and measured after 15 mins by FRET assay relative to control. Particulars: time 30.0 min.

For the next series, the target named is Genome polyprotein (dengue virus type 2, UniProt P29990). The series can be described thus: Inhibition of full length DENV2 NS2B-NS3 protease in human HeLa cells expressing luciferase reporter gene incubated for 24 hrs by luminescence analysis. It counts as cell-based. The method, boiled down:
(§1)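 Stable DENV2pro reporter HeLa cells seeded at 2×10^4 per well and dosed immediately; 24 h at 37 °C, lysed 15 min, coelenterazine (2.75 μM in PBS) injected, luminescence read 5 s. Triplicates; % inhibition vs untreated cells; EC50 by 4-parameter fit with cell-free background subtraction.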

The target in series [2] is Genome polyprotein (dengue virus type 2) (UniProt P29990). The experiment in a line: Inhibition of full length DENV2 NS2B-NS3 protease in human HeLa cells expressing luciferase reporter gene at 12.5 uM incubated for 24 hrs by luminescence analysis relative to control. It counts as cell-based. The method, boiled down:
as §1

Series [3] concerns HeLa. The series can be described thus: Cytotoxicity against human HeLa cells expressing luciferase-based DENV-2 protease reporter system assessed as reduction in cell viability by celltiter-blue assay. It is filed as toxicity. The method, boiled down:
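CellTiter-Blue viability in HeLa reporter cells or Huh-7 cells, on plates run in parallel with the reporter or titer-reduction assay under the same treatment; each concentration in triplicate.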

The subject of series [4] is HeLa. The series can be described thus: Cytotoxicity against human HeLa cells expressing renilla luciferase reporter construct assessed as reduction in cell viability at 12.5 uM by luciferase based analysis. It is filed as toxicity.

Consider `CC(C(=O)Nc1ccc2c(c1)B(O)OC2)c1cccc(Oc2ccccc2)c1` (stereo not drawn), for which the inhibition was 19% in series [1] and 76.7% in series [2]. On Genome polyprotein, the EC50 is 3.1 µM. Moreover, in the series with HeLa [3], the half-maximal cytotoxic concentration (CC50) is above 50 µM.
The corresponding values for `O=C(Nc1ccc2c(c1)B(O)OC2)c1ccc(OCc2ccccc2)cc1` are 39.6%, 54.4%, 8.8 µM and above 50 µM.
`O=C(Nc1ccc2c(c1)B(O)OC2)c1ccc(C(F)(F)F)cc1`: the inhibition in series [1] was 21%; in series [2], below 10%. Also, the CC50 with HeLa [3] was above 50 µM. For the same compound, the Activity result with HeLa [4] is reported as “Non-Toxic”.
With `O=C(Nc1ccc2c(c1)B(O)OC2)c1ccc(N2CCOCC2)cc1`, the inhibition in series [1] is 12.7%; in series [2], 41.1%. This compound gave an EC50 on Genome polyprotein of 17.1 µM. For the same compound, in the series on HeLa [3], the CC50 was above 50 µM. Also, the Activity entry in the series on HeLa [4] is “Non-Toxic”.
As for `COc1cccc(C(=O)Nc2ccc3c(c2)B(O)OC3)c1`, the inhibition in series [1] worked out at 24.3%; in series [2], 60.1%. The same compound gave a concentration giving a half-maximal response (EC50) on Genome polyprotein of 6.4 µM. Further, in the series on HeLa [3], the cytotoxic concentration (CC50) was above 100 µM.
Consider `OB1OCc2ccccc21` [BENZOXABOROLE], for which the inhibition in series [1] and in series [2] was below 10% throughout. The half-maximal cytotoxic concentration (CC50) in the series with HeLa [3] was above 100 µM. Besides, in the series on HeLa [4], the Activity entry was “Non-Toxic”.
With `Nc1ccc2c(c1)B(O)OC2`, the inhibition is 17.5% in series [1] and below 10% in series [2]. For the same compound, the CC50 with HeLa [3] is above 100 µM. Besides, the Activity result with HeLa [4] was “Non-Toxic”.
Take `O=C(Nc1ccc2c(c1)B(O)OC2)OCc1ccccc1`: the inhibition is below 10% in series [1] and 67.5% in series [2]. The same compound gave a concentration giving a half-maximal response (EC50) at Genome polyprotein of 4 µM. Besides, the CC50 in the series with HeLa [3] was above 50 µM.
On the same counts, the results for `O=C(Nc1ccc2c(c1)B(O)OC2)c1cccc(Oc2ccccc2)c1` are 34.6%, 77.4%, 6.4 µM and above 50 µM.
As for `OB1OCc2cc(F)ccc21` [TAVABOROLE], the inhibition was below 10% in series [1] and 15.3% in series [2]. Also, the 50% cytotoxic concentration (CC50) in the series with HeLa [3] was above 50 µM.
On to `COc1cccc(COc2cccc(C(=O)Nc3ccc4c(c3)B(O)OC4)c2)c1`, for which the inhibition in series [1] came out at 45.7%; in series [2], 90%. Moreover, in the series on HeLa [3], the CC50 is above 200 µM.
The corresponding values for `Nc1ccc(C(=O)Nc2ccc3c(c2)B(O)OC3)cc1` are 39.7%, 14.3% and above 200 µM.
On to `N#Cc1ccc(CNc2ccc3c(c2)B(O)OC3)cc1`, for which the inhibition in series [1] is below 10%; in series [2] it was 41.8%. The CC50 in the series with HeLa [3] is above 100 µM.
`O=C(Nc1ccc2c(c1)B(O)OC2)c1cccc(OCC2CCCCC2)c1`: the inhibition in series [1] came out at 29.3%; in series [2], 79.1%. In the series with HeLa [3], the CC50 is 123 µM.
Turning to `CN(c1ccc2c(c1)B(O)OC2)S(=O)(=O)c1ccc(Cl)cc1`, the results for the inhibition in series [1] and in series [2] were below 10% and 24.2%, respectively. At Genome polyprotein, this compound displayed a 50% effective concentration (EC50) above 50 µM. Also, the CC50 in the series on HeLa [3] was above 50 µM. Also, in the series on HeLa [4], the Activity entry is on record as “Non-Toxic”.
Consider `O=[N+]([O-])c1ccc2c(c1)B(O)OC2`, for which the inhibition is below 10% in series [1] and 14.5% in series [2]. Moreover, in the series on HeLa [3], the CC50 is above 100 µM.
Turning to `Cc1onc(-c2ccc(F)cc2)c1C(=O)Nc1ccc2c(c1)B(O)OC2`, the inhibition in series [1] is below 10%; in series [2], 32.6%. Besides, at Genome polyprotein, a half-maximal effect (EC50) was put at 21.6 µM. For the same compound, the CC50 in the series on HeLa [3] is above 100 µM. Further, the Activity result in the series with HeLa [4] is “Non-Toxic”.
Turning to `CCCCCC(=O)Nc1ccc2c(c1)B(O)OC2`, the inhibition was below 10% in series [1] and 37.2% in series [2]. Moreover, the EC50 at Genome polyprotein was 19.2 µM. The CC50 with HeLa [3] was above 200 µM.
As for `O=C(Nc1ccccc1)Nc1ccc2c(c1)B(O)OC2`, the figures for the inhibition in series [1] and in series [2] were 15.9% and 31%, respectively. For the same compound, at Genome polyprotein, the EC50 worked out at 22.5 µM. Besides, the CC50 in the series with HeLa [3] is above 200 µM.
